Assay outcomes deposited in PubChem BioAssay by Broad Institute.
SR-BI DiI-HDL act – activators of SR-BI mediated DiI-HDL uptake, primary screen, ldlA[mSR-BI] CHO cells, DiI fluorescence | 3 h; 100 = double the neutral-control signal | activation, % at 12.5 µM | 0.096% of 320,000 active | AID 504775, 2011;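 active means mean replicate activation of at least 60% and every replicate at or above 60%; inconclusive means mean or all-replicate condition met, but not both; inactive means mean below 60% and not all replicates reaching 60%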
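System: LDL receptor-deficient CHO ldlA cells overexpressing murine SR-BI | Timing: 3 h uptake period with compound, 37 °C | Medium: HEPES-buffered (25 mM, pH 7.4) F12 plus 0.5% BSA | Dosing: Single-point compound dose | Signal: Bottom-read fluorescence, 550/595 nm | Read-out: Retained DiI signal reflecting DiI-HDL uptake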
SR-BI HDL uptake – inhibitors of SR-BI mediated HDL lipid uptake, primary screen, ldlA[mSR-BI] cells, fluorescence, single point. 0.96% of 320,000 active. inhibition, % at 12.5 µM. ldlA[mSR-BI] CHO cells, DiI-HDL uptake fluorescence, 3 h. Scavenger receptor class B member 1 (Mus musculus), Q61009;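 active means mean replicate inhibition of at least 70% and a set share of replicates each scoring 70 or more; inconclusive means meets just one of the two criteria; inactive means fails both criteria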
Target sequence (Q61009 whole entry, looked up): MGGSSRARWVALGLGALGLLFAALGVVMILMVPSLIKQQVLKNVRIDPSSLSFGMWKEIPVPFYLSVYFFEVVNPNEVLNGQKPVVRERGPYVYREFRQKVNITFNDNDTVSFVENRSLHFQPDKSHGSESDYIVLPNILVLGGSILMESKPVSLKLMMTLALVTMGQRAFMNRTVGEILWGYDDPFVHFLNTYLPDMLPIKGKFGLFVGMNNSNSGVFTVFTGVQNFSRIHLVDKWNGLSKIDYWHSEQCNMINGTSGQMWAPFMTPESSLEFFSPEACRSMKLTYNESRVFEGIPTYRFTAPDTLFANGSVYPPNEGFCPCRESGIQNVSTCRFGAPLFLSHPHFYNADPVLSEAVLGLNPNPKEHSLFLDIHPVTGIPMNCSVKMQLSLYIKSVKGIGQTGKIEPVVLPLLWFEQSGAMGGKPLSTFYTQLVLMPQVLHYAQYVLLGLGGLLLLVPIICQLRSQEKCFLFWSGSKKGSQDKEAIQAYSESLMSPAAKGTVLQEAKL
HSF-1 act – HSF-1 activators, primary screen, NIH3T3-HGL cells, MG132 stress, luminescence, single point | NIH3T3-HGL HSF-1 luciferase reporter, 8 h; 100% = twice DMSO control signal | activation, % at 9 µM | 1.7% of 300,000 active | AID 504408, 2011;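 active means mean replicate activation of at least 50% with a set share of replicates each reaching 50%; inconclusive means only one of those two conditions met; inactive means mean below 50% and too few replicates reaching it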
Wnt bcat act – Wnt/beta-catenin pathway activators, primary screen, cell-based, plate reader, single point | 1.2% of 300,000 active | Wnt/beta-catenin reporter cell assay, activator | activation, % at 9.35 µM; in the data active means activation above about 30%, passing the limit was not always enough; inconclusive means no clear call, values can overlap the other calls
MITF act – activators of MITF-driven TRPM1 promoter reporter, primary screen, cell-based, SK-MEL-5, luciferase, single point; AID 588334, 2011; activation, % at 12.5 µM; SK-MEL-5 TRPM1-promoter luciferase, 24 h; % of positive control, neutral wells = 0; 0.75% of 300,000 active;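 active means mean activation of at least 80% with every replicate also reaching 80%; inconclusive means mean reaches 80% but some replicate falls short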
Of the large screens only hits and unclear results are named; the others gave an inactive call. Compounds with a hit are over-represented: about 3.6% of the library has one in this group of screens.

COc1cc(/C=C/[N+](=O)[O-])ccc1OC(=O)c1cccnc1	none (no result: MITF act)
O=C(CF)NC(NC(=S)Nc1ccccc1O)C(Cl)(Cl)Cl (stereo not drawn)	HSF-1 act 53.9
CC12CCC3C(CC=C4CC(O)CCC43C)C1C/C(=C\N1CCCC1)C2=O (stereo not drawn)	HSF-1 act 62.8 (no result: SR-BI DiI-HDL act, SR-BI HDL uptake, Wnt bcat act, MITF act)
COC(=O)C1=C(c2cccc(OCc3ccccc3)c2)C[C@@H]2CC[C@H]1N2C(=O)NCCc1ccc(F)cc1	none (no result: HSF-1 act)
CN(C)CCCN=Cc1c(O)n(CCc2ccc(F)cc2)c(=O)[nH]c1=O	Wnt bcat act 38 (no result: MITF act)
COCCCNC(=O)c1c(N)n(Cc2ccco2)c2nc3ccccc3nc12	HSF-1 act 114.9 (no result: SR-BI DiI-HDL act, SR-BI HDL uptake, MITF act)
Fc1cccc(-c2ccc3c(c2)CN(c2cccc(Cl)c2)Cc2cnnn2-3)c1	none (no result: SR-BI DiI-HDL act, SR-BI HDL uptake, HSF-1 act, MITF act)
CC(Cc1ccccc1)NCC(=O)Nc1cc(N(C)C)nc2ccccc12 (stereo not drawn)	HSF-1 act 58.0 (no result: MITF act)
N#CC1c2ccccc2C=CN1C(=O)c1ccc(N(CCCl)CCCl)cc1 (stereo not drawn)	none (no result: SR-BI DiI-HDL act, SR-BI HDL uptake, HSF-1 act, MITF act)
CC(Cc1ccccc1)/[N+]([O-])=C\c1ccc(C(F)(F)F)cc1 (stereo not drawn)	MITF act 115.4
CSc1ccc(C(=O)C2CCCN(Cc3cccnc3)C2)cc1 (stereo not drawn)	HSF-1 act 104
CCc1ccc(N2C(=O)NC(=O)/C(=C\c3cccn3CCOc3ccc(C(C)C)cc3)C2=O)cc1	Wnt bcat act 34.1
CN(C)c1ccc(/C=C/C=C2/C(=O)NC(=O)N(c3ccccc3)C2=O)cc1	HSF-1 act 119
C=CCn1c(O)c(C(CC)=NCC2CCCO2)c(=O)[nH]c1=O (stereo not drawn)	HSF-1 act 65 (no result: MITF act)
C=CCn1c(O)c(C(C)=NCCN2CCCCC2)c(=O)[nH]c1=O	none (no result: Wnt bcat act, MITF act)
CC(C)(CN)CC(=O)O	HSF-1 act 82.7 (no result: SR-BI DiI-HDL act, SR-BI HDL uptake)
N#CC(Br)Br	none (no result: HSF-1 act)
CN1C(=O)/C(=C\c2ccc(N3CCCCC3)o2)C(=O)NC1=S	Wnt bcat act 49.7 (no result: MITF act)
COCCCNC(=O)c1c(NC(=O)c2ccco2)n(Cc2ccccc2)c2nc3ccccc3nc12	none
COc1ccc(-n2nnnc2C(c2cccs2)N2CCC3(CC2)C(=O)NCN3c2ccccc2)cc1 (stereo not drawn)	none (no result: SR-BI DiI-HDL act, SR-BI HDL uptake, HSF-1 act, MITF act)
CC(C)(O)/C=C/C(=O)C(C)(O)C1C(O)CC2(C)C3CC=C4C(C=C(O)C(=O)C4(C)C)C3(C)C(=O)CC12C (stereo not drawn)	HSF-1 act 69.1
CCOC(=O)[C@]12Cc3cc(C)ccc3[C@H]1N(C1CCCCC1)C(=O)c1ccccc12	none (no result: SR-BI DiI-HDL act, SR-BI HDL uptake, HSF-1 act, MITF act)
N=C1c2ccccc2CN1NC(=O)C1CC1	SR-BI DiI-HDL act 66 (no result: Wnt bcat act)
CCN1CCN(C(=O)COc2ccc3oc4c(c3c2)CCCC4)CC1	SR-BI HDL uptake 71.9 (no result: HSF-1 act)
CC(C)CNC(=O)c1c(N)n(Cc2ccco2)c2nc3ccccc3nc12	HSF-1 act 55.7 (no result: Wnt bcat act)
O=P(/C=C1\OCc2ccccc21)(Oc1ccccc1)Oc1ccccc1	none (no result: SR-BI DiI-HDL act, SR-BI HDL uptake, HSF-1 act, MITF act)
COCCNC(=O)c1c(NC(=O)c2ccc(Br)o2)n(Cc2ccccc2)c2nc3ccccc3nc12	HSF-1 act 65.9
CN1C(=O)/C(=C\c2ccc(N3CCCCCC3)cc2)C(=O)NC1=S	none (no result: MITF act)
COc1ccc(C(=O)C2CCCN(Cc3cccc(C)n3)C2)c(OC)c1 (stereo not drawn)	none (no result: SR-BI DiI-HDL act, SR-BI HDL uptake)
c1ccc(Nc2ccc(Nc3ccccc3)cc2)cc1	MITF act 86.3 (no result: HSF-1 act)
NC1CC2CCCCC2CC1(O)c1ccccc1 (stereo not drawn)	none (no result: SR-BI DiI-HDL act, SR-BI HDL uptake, HSF-1 act, MITF act)
Fc1ccc2nc(-c3ccc(CN4CCC(n5nnc6ccccc65)CC4)cc3)c(-c3ccccc3)nc2c1	none (no result: SR-BI DiI-HDL act, SR-BI HDL uptake, HSF-1 act, MITF act)
CC(=O)OC(C)(C)/C=C/C(=O)[C@](C)(O)C1[C@H](O)C[C@@]2(C)C3CC=C4C(C[C@H](O)C(=O)C4(C)C)[C@]3(C)C(=O)C[C@]12C (stereo partly drawn)	none (no result: HSF-1 act, Wnt bcat act)
Cc1ccccc1-n1c(O)c(/C=N/NC(=O)c2ccccc2O)c(=O)[nH]c1=S	SR-BI HDL uptake 109.1
CC(C)OC(=O)Cc1ccccc1	none (no result: HSF-1 act)
CC(=O)c1ccc2c(c1)C1C(Cl)C(Sc3ccccc3[N+](=O)[O-])CC1C(c1ccccc1)N2 (stereo not drawn)	none
CC1(C)C(C(=O)N2CCN(c3ccc(Cl)cc3)CC2)C1(C)C	none
O=C1Nc2cc(C(=O)N3CCC4(CC3)OCCO4)ccc2NC1CSCc1cccc(F)c1 (stereo not drawn)	none (no result: SR-BI DiI-HDL act, SR-BI HDL uptake, Wnt bcat act, MITF act)
CCOC(=O)c1cc2ccccc2n1C1CCN(Cc2ccccc2)CC1	none (no result: SR-BI DiI-HDL act, SR-BI HDL uptake, HSF-1 act, MITF act)
CC(C)(C)c1ccc(O)c(N=Cc2c(O)ccc3ccccc23)c1	SR-BI HDL uptake 113.3
CN1C(=O)/C(=C/c2ccc(N3CCCCCC3)o2)C(=O)NC1=S	Wnt bcat act 44.1 (no result: MITF act)
O=C(Cc1ccc(Cl)c(Cl)c1)NCC1(N2CCOCC2)CCCCC1	Wnt bcat act 44.9
Cc1ccc(N2C(=O)NC(=O)/C(=C\C=C\c3ccco3)C2=O)cc1C	HSF-1 act 146.3
CCCc1[nH]nc2c1C1(C(=O)N(CC(N)=O)c3ccccc31)C(C(=O)OC)=C(N)O2 (stereo not drawn)	none (no result: MITF act)
O=C(N/N=C/c1c(O)n(-c2ccccc2)c(=S)[nH]c1=O)c1ccccc1	none (no result: MITF act)
CCN1CCN(C(=O)COc2ccc(S(=O)(=O)NC(C)C)cc2)CC1	none
[Cl][Pt+2][Cl].[NH-]C1CCCCC1[NH-] (stereo not drawn)	none (no result: HSF-1 act)
COC(=O)c1cn(Cc2ccc(F)cc2)c2ccccc12	none (no result: SR-BI DiI-HDL act, SR-BI HDL uptake, HSF-1 act, MITF act)
COc1cc2c(cc1/C=C/[N+](=O)[O-])OCO2	HSF-1 act 263.4
CCC(=NCc1cccnc1)c1c(O)n(C2CCCCC2)c(=O)[nH]c1=O	none
CCCc1[nH]nc2c1C1(C(=O)N(Cc3ccccc3)c3ccccc31)C(C(=O)OC)=C(N)O2 (stereo not drawn)	HSF-1 act 55 (no result: Wnt bcat act)
Cc1ccccc1C(=O)NCCN1CCC2(CC1)C(=O)NCN2c1ccccc1	none (no result: SR-BI DiI-HDL act, SR-BI HDL uptake, HSF-1 act, MITF act)
C=CCN1C(=O)/C(=C\c2ccc(N3CCOCC3)o2)C(=O)NC1=S	none
O=C1NC(=O)N(Cc2ccccc2)C(=O)/C1=C\C=C\c1ccco1	HSF-1 act 71.2
CN(C)C(=O)Oc1c(Cl)cc(Cl)c2cccnc12	Wnt bcat act 48.1
Cc1ccc(N)c(N)c1	MITF act 99.0 (no result: HSF-1 act)
C=CCn1c(O)c(/C(C)=N/N2CCCCC2)c(=O)[nH]c1=O	HSF-1 act 67
Cn1c(=O)c2c(nc(-c3ccc(N(CCCl)CCCl)cc3)n2C)n(C)c1=O	none (no result: HSF-1 act)
COC(=O)C1CN(C#N)N(c2ccc(Cl)cc2)C12c1ccccc1-c1ccccc12 (stereo not drawn)	SR-BI HDL uptake 127 (no result: Wnt bcat act)
CCC(=NCc1ccco1)c1c(O)n(C2CCCCC2)c(=O)[nH]c1=O	HSF-1 act 66.4
CC(=O)c1c(C)n(CC2CCCO2)c2ccc(O)cc12 (stereo not drawn)	HSF-1 act 69.9
Cn1cc(C(=O)OCC(=O)N2CCCCC2)c2ccccc21	Wnt bcat act 50.5 (no result: HSF-1 act)
COc1ccc(OC(=O)N(C)C[C@H]2OCc3cnnn3CCCC(=O)N([C@@H](C)CO)C[C@@H]2C)cc1	none (no result: SR-BI DiI-HDL act, SR-BI HDL uptake, HSF-1 act, MITF act)
